Assay results reported in ChEMBL document CHEMBL2331542, “Synthesis and in vitro antibacterial activity of quinolone/naphthyridone derivatives containing 3-alkoxyimino-4-(methyl)aminopiperidine scaffolds” (2013).
≈ marks a conversion by molar mass, not a printed value.

What follows are molecules tested on Staphylococcus aureus (assay: Antibacterial activity against methicillin-sensitive Staphylococcus aureus isolate 12-6).
Format: functional
How it was run: (§1)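 MIC determined in vitro by a standard technique and defined as the lowest compound concentration giving complete inhibition of bacterial growth. The Gram-positive and Gram-negative panels were tested alongside gemifloxacin, levofloxacin and ciprofloxacin reference drugs.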

| SMILES | MIC |
| --- | --- |
| CCO/N=C1\CN(c2c(F)cc3c(=O)c(C(=O)O)cn4c3c2OC[C@@H]4C)CCC1NC (stereo partly specified) | 1 µg/mL (≈ 2.31 µM) |

The molecules below were run on Escherichia coli (assay: Antibacterial activity against Escherichia coli isolate 12-1).
Format: functional
How it was run: as §1

| SMILES | MIC |
| --- | --- |
| CCO/N=C1\CN(c2c(F)cc3c(=O)c(C(=O)O)cn4c3c2OC[C@@H]4C)CCC1NC (stereo partly specified) | 4 µg/mL (≈ 9.25 µM) |

What follows are molecules tested on Streptococcus pneumoniae (assay: Antibacterial activity against Streptococcus pneumoniae isolate 12-5).
Format: functional
How it was run: as §1

| SMILES | MIC |
| --- | --- |
| CCO/N=C1\CN(c2c(F)cc3c(=O)c(C(=O)O)cn4c3c2OC[C@@H]4C)CCC1NC (stereo partly specified) | 8 µg/mL (≈ 18.5 µM) |

These molecules were tested on Escherichia coli (assay: Antibacterial activity against Escherichia coli isolate 12-4).
Format: functional
How it was run: as §1

| SMILES | MIC |
| --- | --- |
| CCO/N=C1\CN(c2c(F)cc3c(=O)c(C(=O)O)cn4c3c2OC[C@@H]4C)CCC1NC (stereo partly specified) | > 128 µg/mL |

The molecules below were run on Klebsiella pneumoniae (assay: Antibacterial activity against extended-spectrum beta-lactamase-producing Klebsiella pneumoniae isolate 12-2).
Format: functional
How it was run: as §1

| SMILES | MIC |
| --- | --- |
| CCO/N=C1\CN(c2c(F)cc3c(=O)c(C(=O)O)cn4c3c2OC[C@@H]4C)CCC1NC (stereo partly specified) | 32 µg/mL (≈ 74 µM) |

These molecules were tested on Staphylococcus epidermidis (assay: Antibacterial activity against methicillin-sensitive Staphylococcus epidermidis isolate 12-2).
Format: functional
How it was run: as §1

| SMILES | MIC |
| --- | --- |
| CCO/N=C1\CN(c2c(F)cc3c(=O)c(C(=O)O)cn4c3c2OC[C@@H]4C)CCC1NC (stereo partly specified) | 2 µg/mL (≈ 4.62 µM) |

These molecules were tested on Staphylococcus aureus (assay: Antibacterial activity against methicillin-resistant Staphylococcus aureus isolate 12-3).
Format: functional
How it was run: (§2)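 MIC determined in vitro by standard techniques, defined as the lowest compound concentration giving complete inhibition of bacterial growth. Gemifloxacin, levofloxacin and ciprofloxacin were tested alongside as reference drugs.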

| SMILES | MIC |
| --- | --- |
| CCO/N=C1\CN(c2c(F)cc3c(=O)c(C(=O)O)cn4c3c2OC[C@@H]4C)CCC1NC (stereo partly specified) | 1 µg/mL (≈ 2.31 µM) |

Each molecule was assayed on Staphylococcus aureus (assay: Antibacterial activity against methicillin-sensitive Staphylococcus aureus isolate 12-7).
Format: functional
How it was run: as §1

| SMILES | MIC |
| --- | --- |
| CCO/N=C1\CN(c2c(F)cc3c(=O)c(C(=O)O)cn4c3c2OC[C@@H]4C)CCC1NC (stereo partly specified) | 128 µg/mL (≈ 296 µM) |

What follows are molecules tested on Klebsiella pneumoniae (assay: Antibacterial activity against extended-spectrum beta-lactamase-producing Klebsiella pneumoniae isolate 12-4).
Format: functional
How it was run: as §1

| SMILES | MIC |
| --- | --- |
| CCO/N=C1\CN(c2c(F)cc3c(=O)c(C(=O)O)cn4c3c2OC[C@@H]4C)CCC1NC (stereo partly specified) | > 128 µg/mL |

These molecules were tested on Streptococcus pneumoniae (assay: Antibacterial activity against Streptococcus pneumoniae isolate 12-2).
Format: functional
How it was run: as §1

| SMILES | MIC |
| --- | --- |
| CCO/N=C1\CN(c2c(F)cc3c(=O)c(C(=O)O)cn4c3c2OC[C@@H]4C)CCC1NC (stereo partly specified) | 1 µg/mL (≈ 2.31 µM) |

The molecules below were run on Staphylococcus aureus (assay: Antibacterial activity against methicillin-resistant Staphylococcus aureus isolate 12-15).
Format: functional
How it was run: as §2

| SMILES | MIC |
| --- | --- |
| CCO/N=C1\CN(c2c(F)cc3c(=O)c(C(=O)O)cn4c3c2OC[C@@H]4C)CCC1NC (stereo partly specified) | 1 µg/mL (≈ 2.31 µM) |

What follows are molecules tested on Staphylococcus epidermidis (assay: Antibacterial activity against methicillin-sensitive Staphylococcus epidermidis isolate 12-3).
Format: functional
How it was run: as §1

| SMILES | MIC |
| --- | --- |
| CCO/N=C1\CN(c2c(F)cc3c(=O)c(C(=O)O)cn4c3c2OC[C@@H]4C)CCC1NC (stereo partly specified) | 0.5 µg/mL (≈ 1.16 µM) |

These molecules were tested on Staphylococcus aureus (assay: Antibacterial activity against methicillin-resistant Staphylococcus aureus isolate 12-13).
Format: functional
How it was run: as §2

| SMILES | MIC |
| --- | --- |
| CCO/N=C1\CN(c2c(F)cc3c(=O)c(C(=O)O)cn4c3c2OC[C@@H]4C)CCC1NC (stereo partly specified) | 1 µg/mL (≈ 2.31 µM) |

What follows are molecules tested on Klebsiella pneumoniae (assay: Antibacterial activity against extended-spectrum beta-lactamase-producing Klebsiella pneumoniae isolate 12-1).
Format: functional
How it was run: as §1

| SMILES | MIC |
| --- | --- |
| CCO/N=C1\CN(c2c(F)cc3c(=O)c(C(=O)O)cn4c3c2OC[C@@H]4C)CCC1NC (stereo partly specified) | 8 µg/mL (≈ 18.5 µM) |

Each molecule was assayed on Staphylococcus epidermidis (assay: Antibacterial activity against methicillin-sensitive Staphylococcus epidermidis isolate 12-1).
Format: functional
How it was run: as §1

| SMILES | MIC |
| --- | --- |
| CCO/N=C1\CN(c2c(F)cc3c(=O)c(C(=O)O)cn4c3c2OC[C@@H]4C)CCC1NC (stereo partly specified) | 0.5 µg/mL (≈ 1.16 µM) |

Each molecule was assayed on Staphylococcus aureus (assay: Antibacterial activity against methicillin-sensitive Staphylococcus aureus isolate 12-10).
Format: functional
How it was run: as §1

| SMILES | MIC |
| --- | --- |
| CCO/N=C1\CN(c2c(F)cc3c(=O)c(C(=O)O)cn4c3c2OC[C@@H]4C)CCC1NC (stereo partly specified) | > 128 µg/mL |

These molecules were tested on Escherichia coli (assay: Antibacterial activity against extended-spectrum beta-lactamase-producing Escherichia coli isolate 12-1).
Format: functional
How it was run: as §1

| SMILES | MIC |
| --- | --- |
| CCO/N=C1\CN(c2c(F)cc3c(=O)c(C(=O)O)cn4c3c2OC[C@@H]4C)CCC1NC (stereo partly specified) | > 128 µg/mL |

These molecules were tested on Escherichia coli (assay: Antibacterial activity against Escherichia coli ATCC 25922).
Format: functional
How it was run: as §1

| SMILES | MIC |
| --- | --- |
| CCO/N=C1\CN(c2c(F)cc3c(=O)c(C(=O)O)cn4c3c2OC[C@@H]4C)CCC1NC (stereo partly specified) | 16 µg/mL (≈ 37 µM) |

Each molecule was assayed on Staphylococcus epidermidis (assay: Antibacterial activity against methicillin-resistant Staphylococcus epidermidis isolate 12-33).
Format: functional
How it was run: as §2

| SMILES | MIC |
| --- | --- |
| CCO/N=C1\CN(c2c(F)cc3c(=O)c(C(=O)O)cn4c3c2OC[C@@H]4C)CCC1NC (stereo partly specified) | 8 µg/mL (≈ 18.5 µM) |

Each molecule was assayed on Escherichia coli (assay: Antibacterial activity against extended-spectrum beta-lactamase-producing Escherichia coli isolate 12-2).
Format: functional
How it was run: as §1

| SMILES | MIC |
| --- | --- |
| CCO/N=C1\CN(c2c(F)cc3c(=O)c(C(=O)O)cn4c3c2OC[C@@H]4C)CCC1NC (stereo partly specified) | > 128 µg/mL |

Each molecule was assayed on Escherichia coli (assay: Antibacterial activity against extended-spectrum beta-lactamase-producing Escherichia coli isolate 12-4).
Format: functional
How it was run: as §1

| SMILES | MIC |
| --- | --- |
| CCO/N=C1\CN(c2c(F)cc3c(=O)c(C(=O)O)cn4c3c2OC[C@@H]4C)CCC1NC (stereo partly specified) | 64 µg/mL (≈ 148 µM) |

The molecules below were run on Pseudomonas aeruginosa (assay: Antibacterial activity against Pseudomonas aeruginosa isolate 12-2).
Format: functional
How it was run: as §1

| SMILES | MIC |
| --- | --- |
| CCO/N=C1\CN(c2c(F)cc3c(=O)c(C(=O)O)cn4c3c2OC[C@@H]4C)CCC1NC (stereo partly specified) | 8 µg/mL (≈ 18.5 µM) |

The molecules below were run on Klebsiella pneumoniae (assay: Antibacterial activity against Klebsiella pneumoniae isolate 12-1).
Format: functional
How it was run: as §1

| SMILES | MIC |
| --- | --- |
| CCO/N=C1\CN(c2c(F)cc3c(=O)c(C(=O)O)cn4c3c2OC[C@@H]4C)CCC1NC (stereo partly specified) | 2 µg/mL (≈ 4.62 µM) |

The molecules below were run on Klebsiella pneumoniae (assay: Antibacterial activity against Klebsiella pneumoniae isolate 12-2).
Format: functional
How it was run: as §1

| SMILES | MIC |
| --- | --- |
| CCO/N=C1\CN(c2c(F)cc3c(=O)c(C(=O)O)cn4c3c2OC[C@@H]4C)CCC1NC (stereo partly specified) | 1 µg/mL (≈ 2.31 µM) |

These molecules were tested on Klebsiella pneumoniae (assay: Antibacterial activity against Klebsiella pneumoniae isolate 12-4).
Format: functional
How it was run: as §1

| SMILES | MIC |
| --- | --- |
| CCO/N=C1\CN(c2c(F)cc3c(=O)c(C(=O)O)cn4c3c2OC[C@@H]4C)CCC1NC (stereo partly specified) | 1 µg/mL (≈ 2.31 µM) |

What follows are molecules tested on Staphylococcus epidermidis (assay: Antibacterial activity against methicillin-resistant Staphylococcus epidermidis isolate 12-35).
Format: functional
How it was run: as §2

| SMILES | MIC |
| --- | --- |
| CCO/N=C1\CN(c2c(F)cc3c(=O)c(C(=O)O)cn4c3c2OC[C@@H]4C)CCC1NC (stereo partly specified) | 0.5 µg/mL (≈ 1.16 µM) |

The molecules below were run on Pseudomonas aeruginosa (assay: Antibacterial activity against Pseudomonas aeruginosa isolate 12-1).
Format: functional
How it was run: as §1

| SMILES | MIC |
| --- | --- |
| CCO/N=C1\CN(c2c(F)cc3c(=O)c(C(=O)O)cn4c3c2OC[C@@H]4C)CCC1NC (stereo partly specified) | 16 µg/mL (≈ 37 µM) |

Each molecule was assayed on Staphylococcus epidermidis (assay: Antibacterial activity against methicillin-resistant Staphylococcus epidermidis isolate 12-5).
Format: functional
How it was run: as §2

| SMILES | MIC |
| --- | --- |
| CCO/N=C1\CN(c2c(F)cc3c(=O)c(C(=O)O)cn4c3c2OC[C@@H]4C)CCC1NC (stereo partly specified) | 0.5 µg/mL (≈ 1.16 µM) |

Each molecule was assayed on Escherichia coli (assay: Antibacterial activity against Escherichia coli isolate 12-5).
Format: functional
How it was run: as §1

| SMILES | MIC |
| --- | --- |
| CCO/N=C1\CN(c2c(F)cc3c(=O)c(C(=O)O)cn4c3c2OC[C@@H]4C)CCC1NC (stereo partly specified) | > 128 µg/mL |

The molecules below were run on Pseudomonas aeruginosa (assay: Antibacterial activity against Pseudomonas aeruginosa ATCC 27853).
Format: functional
How it was run: as §1

| SMILES | MIC |
| --- | --- |
| CCO/N=C1\CN(c2c(F)cc3c(=O)c(C(=O)O)cn4c3c2OC[C@@H]4C)CCC1NC (stereo partly specified) | 32 µg/mL (≈ 74 µM) |

What follows are molecules tested on Staphylococcus aureus (assay: Antibacterial activity against Staphylococcus aureus […]).
Format: functional
How it was run: as §1

| SMILES | MIC |
| --- | --- |
| CCO/N=C1\CN(c2c(F)cc3c(=O)c(C(=O)O)cn4c3c2OC[C@@H]4C)CCC1NC (stereo partly specified) | 0.5 µg/mL (≈ 1.16 µM) |
